The results in this text go back to PubChem BioAssay.

Values without a mark were called inactive. Records with an inconclusive call do not appear. Calls of active or inactive are those of the source.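 How the source made its calls, unless noted: active means inhibition over a set limit, the all-compound mean plus 3 SD, in both replicate runs; inconclusive means over that limit in just one replicate run; inactive means at or under that limit in both runs.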

The nature of test [1]: OD615 S. cerevisiae growth inhibition, permissive medium, pilot counter-assay, permissive growth control for S. cerevisiae lifespan shortening project (AID 705;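 active means growth inhibition above 25% in both replicates, a cutoff set 3 SD above the mean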). The following applies: OD615, 24 h, at 10 µM, active compounds read high. Summed up: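 System: Engineered DeaD yeast | Buffer or medium: SC raffinose/galactose permissive medium | Incubation: Cells pre-grown 4 h, then 24 h compound exposure, 30 °C humidified | Measured by: Absorbance (optical density) at 615 nm | Read-out: Reduction in yeast growth (OD615)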

Test [2] can be described thus: Restrictive medium S. cerevisiae growth inhibition, OD615, pilot screen of yeast lifespan reduction project, restrictive growth control (AID 706;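 active means growth inhibition above a set limit, 3 SD over mean compound inhibition, in both replicates, cut at about 43% in these data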;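 further: modified DeaD lifespan yeast strain shifted to restrictive glucose medium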). The conditions noted are these: OD615, 48 h, at 10 µM, active compounds read high. In a few lines:
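Material: modified S. cerevisiae; Medium: glucose-based CSMM-D restrictive medium; Compound dosing: one concentration, 10 µM final, 0.25% DMSO; Incubation: 48 h compound exposure at 30 °C; Measured by: OD615.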

A short description of test [3]: viability gain of MRP-1-high H69AR cells under doxorubicin, pilot screen, MRP-1 activator project, CellTiter-Glo, duplicate (AID 807;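 active means viability increase at or above a cutoff of the median across tested compounds plus 3 SD, cut at about 8.5% in these data, passing the limit was not always enough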;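 further: compound pretreatment 18-22 h then 72 h combined with doxorubicin; 0% = doxorubicin alone and 100% = vehicle without doxorubicin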). The conditions noted are these: H69AR viability with doxorubicin, CellTiter-Glo luminescence; at 10 µM; active compounds read high. In general terms: ATP-based viability assays read luminescence as a measure of living cells.
A short description of test [4]: growth suppression of beta-catenin knockout HCT116, pilot screen, human colon tumor cells (AID 823;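 active means cell viability at or below a set limit in both duplicate runs, the limit being the all-compound median minus 4 SD, cut at about 23% in these data, passing the limit was not always enough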;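 further: 0% = wells killed by 20 µM Hyamine and 100% = untreated DMSO cell wells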). The following applies: CellTiter-Glo, 60 h, at 10 µM, active compounds read low.
Test [5] is described as follows: growth suppression of PTEN-deleted HCT116, pilot screen, cell-based, HCT116 clonal line, CellTiter-Glo (AID 824;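 active means viability at or below 27.92% in each of two runs, the all-compound median minus 4 SD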;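 further: 0% = 20 µM Hyamine control and 100% = vehicle cell control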). The conditions noted are these: 60 h, at 10 µM, active compounds read low.
Test [6] is described as follows: inhibitors of the yeast RAM network, pilot screen, dse1pr::URA3 reporter, 5-FOA selection (AID 869).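 Further: 0% = DMSO wells with no growth and 100% = 10 µM 1-NA-PP1 with full growth; RAM network block rescues cells from 5-FOA so hits raise OD615 growth.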 The following applies: S. cerevisiae dse1pr::URA3 5-FOA growth, OD615, 2 d; at 10 µM; active compounds read high; strain carries analog-sensitive mutant Cbk1 kinase.
Test [7] in a line: RAM signaling pathway blockade in yeast – S. cerevisiae, Pdr1DBD-CYC8 efflux-inhibited sensitized strain, primary screen (AID 1298;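 active means RAM network inhibition above 8.4% in each of two replicates, 3 SD over the compound average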;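 further: 0% = DMSO untreated cells without growth and 100% = 10 µM 1-NA-PP1 full growth; higher means more yeast growth rescued from 5-FOA killing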). The conditions noted are these: S. cerevisiae cbk1-as DSE1-URA3 strain, 5-FOA growth OD615, 2 d; at 50 µM; active compounds read high.

On to `O=C(Nc1cccnc1)C(Cc1ccccc1)n1cccc1` (stereo unspecified), for which the figures for the growth inhibition in test [1] and in test [2] were -15.5% and -13.4%, respectively. For the same compound, in test [3], the viability increase was -4.93%. In addition, the viability (commonly a read-out of living cells in per cent, often relative to untreated cells) is 102% in test [4] and 91.8% in test [5]. Also, in test [6], the inhibition – broadly, the drop in the measured response relative to a control, in per cent – was 0.44%. The RAM network inhibition in test [7] was 4.6%.
Turning to `O=C1c2ccccc2S(=O)(=O)N1CC(O)COc1ccc(Br)cc1` (stereo unspecified), the values for the growth inhibition in test [1] and in test [2] were -2.32% and 5.18%, respectively. In addition, the viability increase in test [3] is -0.35%. Besides, the viability in test [4] is 106%; in test [5] it was 97.4%. The inhibition in test [6] was 1.39%. The RAM network inhibition in test [7] was 2.2%.
Turning to `CCOC(=O)C1CCCN(C(=O)C2CCCN(S(=O)(=O)c3ccc4c(c3)oc(=O)n4C)C2)C1` (stereo unspecified), the growth inhibition in test [1] was -4.01%; in test [2] it was -0.98%. Moreover, the viability increase in test [3] is 0.99%. Moreover, the viability in test [4] is 92.2%; in test [5], 94.5%. In test [6], the inhibition was 0.445%. Besides, in test [7], the RAM network inhibition is -0.53%.
Take `COCCSc1nc2c(c(=O)[nH]c(=O)n2C)n1Cc1cccc(C)c1`: the growth inhibition was 0.55% in test [1] and 0.3% in test [2]. Moreover, the viability increase in test [3] is -1.81%. The viability is 90.2% in test [4] and 79.6% in test [5]. Moreover, the inhibition in test [6] is 1.57%. In test [7], the RAM network inhibition is 4.44%.
With `Cc1ccc(CC2S/C(=C(/C#N)C(=O)NCc3ccco3)N(c3ccccc3)C2=O)cc1` (stereo unspecified), the growth inhibition is 1.42% in test [1] and 2.41% in test [2]. The viability increase in test [3] is -7.76%. The values for the viability in test [4] and in test [5] were 45% and 60.6%, respectively. The inhibition in test [6] was 0.44%. The RAM network inhibition in test [7] is 1.64%.
In the case of `COc1ccc2c(c1)[nH]c1c(N3CCN(Cc4ccc5c(c4)OCO5)CC3)ncnc12`, the growth inhibition is -15.7% in test [1] and -18.4% in test [2]. Besides, in test [3], the viability increase was -5.9%. Further, the viability in test [4] is 11.9% (active); in test [5], 23.1% (active). Also, the inhibition in test [6] was 2.08%. Further, the RAM network inhibition in test [7] is 5.66%.
Turning to `CCOC(=O)Cc1nnc(NC(=O)CSc2nncn2C)s1`, the growth inhibition in test [1] is -1.1%; in test [2] it was 7.44%. For the same compound, in test [3], the viability increase was -0.06%. In addition, the viability is 98.5% in test [4] and 94.5% in test [5]. Further, the inhibition in test [6] is 1.5%. The RAM network inhibition in test [7] is 2.87%.
`COc1ccc(C2c3sc(=O)[nH]c3SC3C(=O)N(c4ccccc4)C(=O)C32)cc1` (stereo unspecified): the growth inhibition is -6.11% in test [1] and 12.6% in test [2]. The viability increase in test [3] is 0.68%. For the same compound, the viability in test [4] is 99.9%; in test [5], 99.3%. In addition, the inhibition in test [6] is 2.98%. Further, the RAM network inhibition in test [7] is 5.53%.
As for `Cn1c(NC(=O)c2cc(Br)ccc2Cl)cc(=O)n(C)c1=O`, the results for the growth inhibition in test [1] and in test [2] were 5.54% and -8.75%, respectively. Further, in test [3], the viability increase is -3.46%. In addition, the viability in test [4] was 96.8%; in test [5] it was 90.7%. Further, in test [6], the inhibition was 1.64%. Further, in test [7], the RAM network inhibition was 1.23%.
`O=C1CN(C(=O)c2ccc(Br)o2)C(c2ccccc2)c2cc(Br)ccc2N1` (stereo unspecified): the figures for the growth inhibition in test [1] and in test [2] were -9.54% and -12.8%, respectively. Besides, in test [3], the viability increase is -8.1%. In addition, the viability in test [4] was 58.3%; in test [5], 55.6%. The inhibition in test [6] was 4.09%. The RAM network inhibition in test [7] was 6.05%.
In the case of `COC(=O)c1ccccc1NC(=O)c1cc(C2CC2)on1`, the growth inhibition in test [1] was -8.38%; in test [2], 4.01%. In addition, the viability increase in test [3] was -3.29%. The viability was 91.5% in test [4] and 90.8% in test [5]. Moreover, in test [6], the inhibition is 1.4%. Moreover, the RAM network inhibition in test [7] was 5.95%.
For `CC12CCC(C(=O)Nc3ccccc3N3CCOCC3)(CC1=O)C2(C)C` (stereo unspecified), the growth inhibition in test [1] was -9.71%; in test [2], -14.9%. Also, the viability increase in test [3] was -2.5%. Moreover, the viability is 90.3% in test [4] and 94.8% in test [5]. In addition, in test [6], the inhibition is 0.715%. For the same compound, the RAM network inhibition in test [7] is 6.03%.
Regarding `CC1(C)CC(=O)C=C(Nc2ccccc2F)C1`, the growth inhibition in test [1] was -10.4%; in test [2], -10.5%. Also, the viability increase in test [3] was -2.25%. Moreover, the viability in test [4] was 111%; in test [5] it was 98.3%. For the same compound, the inhibition in test [6] is -0.01%. Also, in test [7], the RAM network inhibition is 1.22%.
Consider `O=C(N1CCN(c2ccc(F)cc2)CC1)C12CC3CC(CC(C3)C1)C2`, for which the growth inhibition in test [1] was -15.7%; in test [2], -5.23%. In addition, the viability increase in test [3] was -0.18%. Moreover, the viability in test [4] was 84.1%; in test [5], 83.6%. Moreover, the inhibition in test [6] is 0.94%. In addition, in test [7], the RAM network inhibition was 11.5%.
`COc1cccc(C2CC(c3ccc(Cl)cc3)n3nc(N)nc3N2)c1` (stereo unspecified): the growth inhibition was -3.76% in test [1] and 1.46% in test [2]. Further, the viability increase in test [3] is 0.04%. The viability in test [4] is 100%; in test [5], 91.1%. In test [6], the inhibition was 1.63%. For the same compound, the RAM network inhibition in test [7] is 7.39%.
For `O=C(NCc1nc2ccccc2[nH]1)c1cccs1`, the growth inhibition in test [1] is -13.9%; in test [2], -1.7%. Also, the viability increase in test [3] is 0.55%. In addition, the values for the viability in test [4] and in test [5] were 105% and 103%, respectively. Moreover, in test [6], the inhibition is 2.04%. In addition, the RAM network inhibition in test [7] is 5.75%.
In the case of `Cc1ccc(C(=O)NCCCn2ccnc2)o1`, the growth inhibition was -1.7% in test [1] and -6.83% in test [2]. Moreover, in test [3], the viability increase is 0.23%. In addition, the viability in test [4] is 101%; in test [5] it was 97.8%. The inhibition in test [6] was -0.265%. The RAM network inhibition in test [7] was 3.73%.
Turning to `Cc1ccc(O)c(NC(=O)CCC2CCCCC2)c1`, the results for the growth inhibition in test [1] and in test [2] were -1.6% and 1.04%, respectively. In addition, the viability increase in test [3] is -3.63%. The viability in test [4] was 89.4%; in test [5], 84.5%. Moreover, the inhibition in test [6] was 4.25%. In addition, the RAM network inhibition in test [7] is 4.08%.
